Bioassay records: PubChem BioAssay, several laboratories
PREPL inhibitor = inhibitors of human prolyl oligopeptidase-like enzyme PREPL | Q4J6C6 | recombinant PREPL, fluorescence polarization activity-based probe | inhibition, % at 5.96 µM | hit rate 0.68% among 320,000; in the data active = inhibition above about 43%;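 also: 0% = enzyme with DMSO and 100% = wells lacking enzyme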
ALR H2O2 inh = blocks human ALR sulfhydryl oxidase activity; hit rate 3.8% among 290,000; purified ALR, DTT oxidation, H2O2 HRP-luminol luminescence; inhibition, % (test concentration not listed);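 active = mean replicate inhibition above about 79%, with every replicate also reaching it, limit read from the data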
UBC13 inh = blocks human UBC13 polyubiquitin chain formation; TR-FRET; inhibition, % at 20 µM; hit rate 0.47% among 330,000; AID 485273; P61088; in the data active = inhibition above about 45%, passing the limit was not always enough
Rin1 Abl inh = inhibitors of human Rin1-Abl protein interaction; TR-FRET Rin1/Abl binding, biochemical; inhibition, % at 7.35 µM; hit rate 0.4% among 360,000; in the data active = inhibition above about 5%, passing the limit was not always enough
Target sequence (P00519 whole entry, looked up): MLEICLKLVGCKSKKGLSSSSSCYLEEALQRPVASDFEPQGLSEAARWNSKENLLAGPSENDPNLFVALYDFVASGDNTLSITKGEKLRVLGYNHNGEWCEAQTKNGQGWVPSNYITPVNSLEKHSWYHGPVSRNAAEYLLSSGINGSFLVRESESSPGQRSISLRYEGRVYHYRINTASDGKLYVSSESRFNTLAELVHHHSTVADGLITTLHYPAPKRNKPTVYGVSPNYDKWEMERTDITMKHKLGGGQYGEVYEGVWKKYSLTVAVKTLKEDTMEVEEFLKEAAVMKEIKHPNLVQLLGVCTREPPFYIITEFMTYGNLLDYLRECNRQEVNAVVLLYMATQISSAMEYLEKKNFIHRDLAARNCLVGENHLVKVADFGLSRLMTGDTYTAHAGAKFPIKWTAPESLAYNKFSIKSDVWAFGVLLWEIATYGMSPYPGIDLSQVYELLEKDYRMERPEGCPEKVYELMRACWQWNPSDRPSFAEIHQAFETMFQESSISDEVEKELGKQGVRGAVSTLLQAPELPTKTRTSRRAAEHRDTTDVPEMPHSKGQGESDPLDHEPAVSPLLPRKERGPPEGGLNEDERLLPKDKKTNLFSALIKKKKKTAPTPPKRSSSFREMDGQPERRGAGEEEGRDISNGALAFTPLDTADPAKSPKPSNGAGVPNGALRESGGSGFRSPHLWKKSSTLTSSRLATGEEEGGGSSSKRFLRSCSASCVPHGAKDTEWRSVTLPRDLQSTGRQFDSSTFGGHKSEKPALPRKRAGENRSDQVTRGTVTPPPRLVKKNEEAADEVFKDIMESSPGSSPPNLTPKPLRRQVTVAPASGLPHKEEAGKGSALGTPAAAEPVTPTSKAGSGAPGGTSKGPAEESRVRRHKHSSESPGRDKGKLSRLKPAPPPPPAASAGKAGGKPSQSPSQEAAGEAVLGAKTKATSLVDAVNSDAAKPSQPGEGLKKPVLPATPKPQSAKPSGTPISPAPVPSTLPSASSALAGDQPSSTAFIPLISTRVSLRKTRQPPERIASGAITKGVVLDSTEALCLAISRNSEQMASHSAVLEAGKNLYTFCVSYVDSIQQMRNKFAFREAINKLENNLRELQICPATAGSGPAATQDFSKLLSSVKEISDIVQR
Target sequence (Q13671 whole entry, looked up): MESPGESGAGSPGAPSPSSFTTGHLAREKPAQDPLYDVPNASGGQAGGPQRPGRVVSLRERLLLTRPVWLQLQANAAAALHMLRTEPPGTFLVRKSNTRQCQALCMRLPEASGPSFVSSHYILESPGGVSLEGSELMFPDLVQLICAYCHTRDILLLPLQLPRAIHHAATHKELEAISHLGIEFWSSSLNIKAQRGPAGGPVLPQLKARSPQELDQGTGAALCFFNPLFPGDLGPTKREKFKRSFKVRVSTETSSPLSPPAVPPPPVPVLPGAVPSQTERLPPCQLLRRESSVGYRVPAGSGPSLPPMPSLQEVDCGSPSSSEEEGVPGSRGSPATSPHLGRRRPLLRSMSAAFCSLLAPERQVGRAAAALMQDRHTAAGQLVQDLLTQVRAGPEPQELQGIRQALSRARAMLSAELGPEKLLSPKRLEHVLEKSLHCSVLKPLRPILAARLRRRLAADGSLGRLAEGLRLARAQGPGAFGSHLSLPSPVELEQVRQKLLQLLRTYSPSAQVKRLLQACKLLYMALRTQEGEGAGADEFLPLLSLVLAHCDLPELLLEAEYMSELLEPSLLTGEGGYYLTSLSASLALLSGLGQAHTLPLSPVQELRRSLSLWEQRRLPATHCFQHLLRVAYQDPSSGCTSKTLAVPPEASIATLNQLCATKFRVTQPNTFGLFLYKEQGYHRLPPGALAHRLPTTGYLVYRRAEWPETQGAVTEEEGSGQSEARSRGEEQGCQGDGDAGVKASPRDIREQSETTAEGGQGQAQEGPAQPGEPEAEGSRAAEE
UBC9 SUMO inh = SUMOylation inhibition. P63279. HTRF SUMOylation assay, SAE1/SAE2 + UBC9, in vitro. inhibition, % at 35 µM. hit rate 0.36% among 290,000; in the data active = inhibition above about 50%, passing the limit was not always enough
RBBP9 inhibitor = human RBBP9 hydrolase inhibition; O75884; recombinant RBBP9, FP-Rh probe fluorescence polarization; inhibition, % at 7.94 µM; hit rate 0.2% among 220,000; AID 1515;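 active = inhibition above the campaign mean of all tested compounds plus 3 SD, cut at about 14% in these data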;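 also: plate controls were DMSO wells with RBBP9 for no effect and wells lacking RBBP9 protein for full effect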
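Test system – recombinant human RBBP9 · Input – RBBP9 2.5 µM in dispensing solution, pre-mixing · Medium – Tris buffer pH 8.0, NaCl, Pluronic · Schedule – preincubation 30 min plus labeling 45 min at 25 °C · Measured by – fluorescence polarization · Measure – % inhibition · Controls – DMSO and no-protein wells · Replicates – one well per compound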
Numbers without * were called inactive; / = no result given. In the library only some 4.3% were active in any assay of this set; here they are far more common.

SMILES | PREPL inhibitor | ALR H2O2 inh | UBC13 inh | Rin1 Abl inh | UBC9 SUMO inh | RBBP9 inhibitor
O=C(CSc1nc(O)cc(=O)[nH]1)N1c2ccccc2Sc2ccccc21 | 14.9 | 99.3* | 5.8 | 6.4 | 2.0 | -0.4
COc1cc(C(=O)COC(=O)c2ccncc2)cc(OC)c1OC | -3.3 | -9.4 | -7.3 | -0.4 | / | /
CCC(C)NC(=O)CSc1c2c(nc3ccccc13)CCCC2 (stereo unspecified) | -0.3 | 37.4 | -3.9 | -3.0 | 0.3 | -2.7
COc1cccc(CNc2ccc(N3CCC(C)CC3)cc2)c1OC | 2.5 | 98.5* | 3.6 | -0.8 | -2.2 | -1.7
Cc1ccc2nc(-c3cccc(S(=O)(=O)N(C)C)c3)cn2c1 | -1.2 | 99.2* | 2.8 | 0.3 | 13.7 | -4.4
O=C(NC(=O)c1cccc(F)c1)OC[C@@H]1CCCN2CCCC[C@H]12 | 3.5 | / | 0.1 | 3.9 | 7.6 | 2.0
C=CCn1sc(=N)c(C#N)c1N | 2.5 | 98.7* | -13.3 | 3.4 | 2.7 | -4.0
O=C(/C=C/c1c(F)cccc1Cl)N1CCOCC1 | 4.9 | -6.0 | -5.2 | -3.7 | -3.6 | /
S=C(NCCN1CCOCC1)Nc1ccc(Nc2ccccc2)cc1 | 26.9 | 99.1* | -8.2 | 1.6 | 9.1 | -6.1
COc1cccc(CN2CCC(Oc3ccc(C(=O)N4CCCCC4)cc3)CC2)c1O | 3.7 | 84.2* | -5.5 | 3.5 | 7.2 | /
Cc1ccc(C(=O)Nc2ccc(Oc3ccc(C(=O)O)c(C(=O)O)c3)cc2)cc1C | -0.5 | 98.2* | -4.1 | 0.1 | 12.9 | -6.3
Cc1ccc(N2C(=O)CN(Cc3cccs3)C2=S)cc1C | -2.3 | 95.6* | 8.7 | 0.8 | 6.0 | -5.1
CC(=O)CNc1ccc(S(=O)(=O)N/N=C/c2ccccc2)cc1 | 9.1 | / | 1.0 | -6.2 | -3.1 | 0.0
C#Cc1ccc2c(c1)COc1c3ccccc3nn1-2 | -26.6 | 16.9 | 1.2 | -0.1 | / | /
COc1ccc(/C=N/N2C(C)CCCC2C)cc1O (stereo unspecified) | 19.3 | 34.0 | -3.2 | 4.5 | 10.6 | /
CC(C)(C)c1ccc(/C=N/Nc2cccc(C(=O)O)c2)cc1 | -2.8 | 8.8 | -19.7 | 4.0 | 15.2 | 3.9
O=C(c1cccs1)N1CCN(c2cc(Cl)ccc2Cl)CC1 | 12.5 | 52.0 | 2.9 | 0.2 | 10.4 | /
COc1ccc(Oc2c(-c3ccc(O)cc3O)n[nH]c2C)cc1 | -0.5 | 89.6* | 7.5 | -0.9 | -16.7 | -1.1
Cc1ccc(-c2nc(CS(=O)CC(=O)NCc3ccc4c(c3)OCO4)c(C)o2)cc1 (stereo unspecified) | -4.7 | 98.8* | 2.9 | -0.6 | 0.8 | /
Cc1ccc(-n2c(Cc3ccccc3)n[nH]c2=S)cc1 | -15.7 | 91.5* | -4.1 | -3.8 | -7.2 | -7.6
O=c1cc(-c2ccc(O)c(-c3c(O)cc(O)c4c(=O)cc(-c5ccc(O)cc5)oc34)c2)oc2cc(O)cc(O)c12 | 41.1 | / | -39.1 | -2.2 | 41.1 | 6.8
C/C(=C/C(=O)NCc1ccccc1)C(=O)O | 3.1 | -0.1 | 13.8 | 1.0 | 52.5* | -7.1
O=C(CCCOc1ccccc1)Nc1ccc(S(=O)(=O)N2CCOCC2)cc1 | -5.9 | 7.3 | -4.5 | 1.6 | 9.9 | -3.6
CCc1[nH]nc(C(=O)N2CCCC(Nc3cccc(F)c3)C2)c1C (stereo unspecified) | 12.4 | 98.9* | 0.7 | 1.3 | -6.5 | /
N#C/C(=C\c1ccc(O)c(O)c1)S(=O)(=O)c1ccccc1 | 0.4 | 98.9* | -62.2 | 1.4 | 1.7 | -0.5
SMILES | PREPL inhibitor | ALR H2O2 inh | UBC13 inh | Rin1 Abl inh | UBC9 SUMO inh | RBBP9 inhibitor
COc1ccc(-n2c(O)c(/C=N/NS(=O)(=O)c3ccc(C)c([N+](=O)[O-])c3)c3ccccc3c2=O)cc1OC | 6.1 | 97.5* | -26.2 | 1.0 | 27.1 | -13.2
CCCCOc1ccc(-c2cn3ccccc3n2)cc1[N+](=O)[O-] | 18.8 | -9.2 | 13.3 | -2.5 | 9.3 | -4.2
c1ccc(-c2nc3c4ccccc4ccn3c2Cc2ccsc2)cc1 | / | / | / | 0.0 | / | /
CCC(C(=O)NC1CCCC1)N(Cc1ccccc1Cl)C(=O)c1snc(C(N)=O)c1N (stereo unspecified) | 8.6 | -3.0 | 16.0 | 1.5 | -18.6 | /
COc1cc(NC(=O)C(C)Oc2ccccc2)ccc1NC(=O)COc1ccccc1 (stereo unspecified) | 0.3 | -9.8 | 8.4 | 1.6 | -14.8 | /
CCCCC(=O)Nc1nc2c(s1)COc1ccccc1-2 | 8.0 | 8.4 | 4.3 | 1.2 | 9.7 | /
Cc1ccccc1C(=O)NC(CC(C)C)C(=O)OCC(=O)c1c(N)n(C)c(=O)n(C)c1=O (stereo unspecified) | 13.9 | / | -3.0 | 2.3 | 14.0 | -2.7
Cc1sc(NC(=O)CSc2nnc(C)c(=O)[nH]2)c(C#N)c1C | 1.7 | 98.4* | 3.8 | -0.7 | 10.6 | 5.3
COc1ccc(CNc2ccc(N3CCOCC3)cc2)cc1 | 21.2 | 98.9* | -2.2 | 1.6 | -4.2 | /
CCN(c1ccc(NC(=O)COC(=O)/C=C/c2ccco2)cc1)C(C)C | 4.6 | 98.6* | 2.6 | -5.1 | / | /
O=C(N/N=C/c1ccc(Cl)c([N+](=O)[O-])c1)c1cc(-c2ccc3c4c(cccc24)CC3)n[nH]1 | 21.5 | 21.4 | -15.5 | -3.8 | 51.1* | -7.2
COCCC(=O)N1CCC(C(=O)Nc2ccc(Oc3ccccc3)nc2)CC1 | -5.6 | 8.8 | 0.1 | 3.5 | 8.6 | /
COCCNc1c(-c2ccc(OC)cc2)nc2ccc(Cl)cn12 | 8.6 | 98.7* | -10.6 | 0.8 | 19.6 | -8.0
CN(C)c1ccc(-c2n[nH]c(=S)n2-c2ccccc2)cc1 | 23.3 | 94.9* | -13.3 | 1.5 | 4.6 | -6.8
COc1ccccc1N1CCN(C(=O)Cc2ccc(Cl)cc2)CC1 | 5.2 | / | 8.7 | -3.1 | -9.4 | /
CC(C)OCCCn1c(=NC(=O)c2ccncc2)c(C#N)cc2c(=O)n3ccccc3nc21 | 2.2 | 97.3* | 24.4 | 4.8 | 16.7 | 2.1
COc1ccc(NC(=O)CSc2n[nH]c(CNc3cccc(C)c3)n2)cc1 | 11.1 | 3.7 | 3.3 | 3.0 | 2.4 | /
CCCN1C(=O)/C(=C/c2ccccc2OCc2ccc(C(=O)O)cc2)NC1=S | -5.4 | 79.0* | -20.4 | 1.9 | 6.0 | 2.7
CCOc1ccccc1NC(=O)N1CCCN(c2ncccc2C#N)CC1 | 2.5 | -5.9 | 6.6 | 0.9 | 15.2 | /
O=C(CCc1c[nH]c2ccccc12)NCCc1ccc(O)cc1 | -1.7 | 85.4* | 4.3 | -0.4 | 7.6 | /
CN(C)Cc1cc(C(F)(F)F)ccc1C(O)(c1ccccc1)c1ccccc1 | / | / | / | 0.8 | / | /
Cc1c(Cl)c(-c2n[nH]c(=S)n2Cc2ccco2)nn1C | 2.7 | 21.0 | 7.0 | -2.6 | 17.7 | -10.7
CCCCC(NC(=O)Cc1c(C)c2cc3c(C)c(C)oc3c(C)c2oc1=O)C(=O)O (stereo unspecified) | 1.7 | 96.8* | 7.0 | -0.5 | 29.8 | /
O=C(Nc1cccs1)NC1CCCC1 | 20.7 | 99.1* | -5.7 | -3.6 | 6.8 | -10.1
CCn1c(=O)c2sccc2n(Cc2ccccc2)c1=O | 3.1 | -6.8 | 13.2 | -5.1 | 18.4 | /
